Source: ChEMBL document CHEMBL5712084, “Interactome Rewiring Following Pharmacological Targeting of BET Bromodomains” (Mol Cell, 2019)
Calls of active or inactive are those of the source. The rule behind the calls is not given here.

What was measured:
[1] = target: Bromodomain-containing protein 3 (Homo sapiens) (UniProt Q15059); test: Inhibition of BRD3 in human Flp-In-T-REx-293 cells assessed as increase in nucleolar protein partners (RNAPI, UBTF and TCOF1 ) at 500 nM incubated for 24 hrs by BioID assay; type: cell-based
In short: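 Stable Flp-In T-REx HEK293 lines carrying BirA*-FLAG-tagged baits were grown in hygromycin to 80% confluence. Expression was induced with 1 μg/mL tetracycline and cells were given 50 μM biotin for 24 h. Lysis was in RIPA, with streptavidin capture for 3 h at 4°C and on-bead trypsin digestion, then LC-MS/MS. BirA*-FLAG-GFP or -NLS cells served as controls. Two biological replicates were run.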

[2] = target: T1, Bromodomain and extra-terminal motif (BET) (Homo sapiens) (UniProt P25440+O60885+Q58F21+Q15059); conditions: Flp-In-T-REx-293, dose 500.0 nM, time 10-240 min
[3] = test system: Bromodomain-containing protein 3 (Homo sapiens), Q15059 [UNDEFINED MUTATION]; test: Inhibition of BRD3 mutant bromodomain in human U2OS cells assessed as accumulation of BRD3 mutant in nucleolus at 500 nM by live cell imaging; type: cell-based
In short: (§1)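 Flp-In T-REx U-2 OS cells were grown in DMEM with GlutaMAX and 10% heat-inactivated FBS plus penicillin-streptomycin at 37°C and 10% CO2. eGFP-tagged constructs were expressed from a tetracycline-inducible pcDNA5-FRT-TO vector. Nuclear and nucleolar localisation and foci were followed by live-cell imaging.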

[4] = target: T1, Bromodomain and extra-terminal motif (BET) (Homo sapiens); conditions: Flp-In-T-REx-293, dose 500.0 nM, time 10-240 min; remark: listed apart in the source
[5] = target: Bromodomain-containing protein 2 (Homo sapiens) (UniProt P25440); conditions: U2OS, dose 500.0 nM, time 12.0 hrs
[6] = target: T1, Bromodomain and extra-terminal motif (BET) (Homo sapiens); conditions: Flp-In-T-REx-293, dose 500.0 nM, time 10-240 min; remark: listed apart in the source
[7] = test system: Bromodomain-containing protein 3 (Homo sapiens), Q15059 [UNDEFINED MUTATION]; test: Inhibition of BRD3 mutant bromodomain in human U2OS cells assessed as accumulation of BRD3 mutant in to foci at 500 nM by live cell imaging; type: cell-based; in short: as §1
[8] = target: T1, Bromodomain and extra-terminal motif (BET) (Homo sapiens); conditions: Flp-In-T-REx-293, dose 500.0 nM, time 10-240 min; remark: listed apart in the source
[9] = target: Bromodomain-containing protein 2 (Homo sapiens) (UniProt P25440); conditions: U2OS, dose 500.0 nM, time 20.0 sec
[10] = target: T1, Bromodomain and extra-terminal motif (BET) (Homo sapiens); conditions: Flp-In-T-REx-293, dose 500.0 nM, time 10-240 min; remark: listed apart in the source
BRD4/BRD9 (Homo sapiens) = BRD4/BRD9 (Homo sapiens) (UniProt O60885+Q9H8M2); conditions: HEK293, dose 5.0 nmol
[11] = target: Bromodomain-containing protein 3 (Homo sapiens) (UniProt Q15059); test: Inhibition of BRD3 in human U2OS cells assessed as induction of assembly of GFP-tagged BRD3 constructs in to dense foci at 500 nM measured within 20 seconds by live cell imaging; type: cell-based; conditions: time 20.0 sec; in short: as §1
[12] = target: T1, Bromodomain and extra-terminal motif (BET) (Homo sapiens); conditions: Flp-In-T-REx-293, dose 500.0 nM, time 1.0 hrs
U2OS [13] = test: Inhibition of BRD1:2 mutant bromodomain in human U2OS cells assessed as foci formation of BRD2 mutant in to foci at 500 nM by live cell imaging; type: cell-based; in short: as §1
[14] = target: T1, Bromodomain and extra-terminal motif (BET) (Homo sapiens); conditions: Flp-In-T-REx-293, dose 500.0 nM
[15] = target: T1, Bromodomain and extra-terminal motif (BET) (Homo sapiens); conditions: Flp-In-T-REx-293, dose 500.0 nM, time 10-240 min; remark: listed apart in the source
[16] = target: T1, Bromodomain and extra-terminal motif (BET) (Homo sapiens); conditions: Flp-In-T-REx-293, dose 500.0 nM, time 10-240 min; remark: listed apart in the source
[17] = target: Bromodomain-containing protein 3 (Homo sapiens) (UniProt Q15059); test: Inhibition of BRD3 in human U2OS cells assessed as displacement of BRD3 from rDNA IGS region toward the transcribed regions at 500 nM; type: cell-based
[18] = target: T1, Bromodomain and extra-terminal motif (BET) (Homo sapiens); conditions: Flp-In-T-REx-293, dose 500.0 nM; remark: listed apart in the source
U2OS [19] = test: Effect on localization of the nucleolar proteins (PARP1, POLR1E, and TCOF1) in human U2OS cells at 500 nM; type: functional, cell-based; in short: as §1
[20] = target: Bromodomain-containing protein 3 (Homo sapiens) (UniProt Q15059); test: Inhibition of BRD3 in human U2OS cells assessed as increase in association with partner protein (TCOF1, UBTF, and RNAPI) at 500 nM; type: cell-based
[21] = target: T1, Bromodomain and extra-terminal motif (BET) (Homo sapiens); conditions: Flp-In-T-REx-293, dose 500.0 nM, time 10-240 min; remark: listed apart in the source
[22] = test system: Bromodomain-containing protein 2 (Homo sapiens), P25440 [UNDEFINED MUTATION]; conditions: U2OS, dose 500.0 nM
[23] = test system: Bromodomain-containing protein 2 (Homo sapiens), P25440 [UNDEFINED MUTATION]; conditions: Flp-In-T-REx-293, dose 500.0 nM, time 24.0 hrs
[24] = test system: Bromodomain-containing protein 1 (Homo sapiens), O95696 [UNDEFINED MUTATION]; test: Inhibition of BRD1 mutant bromodomain in human U2OS cells expressing BD1 mutant assessed as diffuse nuclear localization of BD1 mutant in asynchronously growing cells at 500 nM by live cell imaging; type: cell-based; in short: as §1
[25] = target: Bromodomain-containing protein 3 (Homo sapiens) (UniProt Q15059); test: Inhibition of BRD3 in human U2OS cells assessed as induction of assembly of GFP-tagged BRD3 constructs in to dense foci at 500 nM measured 12 hrs after drug washout by live cell imaging; type: cell-based; in short: as §1

Bromodomain-containing protein 3 (Homo sapiens), sequence (Q15059 2-726 limits assumed): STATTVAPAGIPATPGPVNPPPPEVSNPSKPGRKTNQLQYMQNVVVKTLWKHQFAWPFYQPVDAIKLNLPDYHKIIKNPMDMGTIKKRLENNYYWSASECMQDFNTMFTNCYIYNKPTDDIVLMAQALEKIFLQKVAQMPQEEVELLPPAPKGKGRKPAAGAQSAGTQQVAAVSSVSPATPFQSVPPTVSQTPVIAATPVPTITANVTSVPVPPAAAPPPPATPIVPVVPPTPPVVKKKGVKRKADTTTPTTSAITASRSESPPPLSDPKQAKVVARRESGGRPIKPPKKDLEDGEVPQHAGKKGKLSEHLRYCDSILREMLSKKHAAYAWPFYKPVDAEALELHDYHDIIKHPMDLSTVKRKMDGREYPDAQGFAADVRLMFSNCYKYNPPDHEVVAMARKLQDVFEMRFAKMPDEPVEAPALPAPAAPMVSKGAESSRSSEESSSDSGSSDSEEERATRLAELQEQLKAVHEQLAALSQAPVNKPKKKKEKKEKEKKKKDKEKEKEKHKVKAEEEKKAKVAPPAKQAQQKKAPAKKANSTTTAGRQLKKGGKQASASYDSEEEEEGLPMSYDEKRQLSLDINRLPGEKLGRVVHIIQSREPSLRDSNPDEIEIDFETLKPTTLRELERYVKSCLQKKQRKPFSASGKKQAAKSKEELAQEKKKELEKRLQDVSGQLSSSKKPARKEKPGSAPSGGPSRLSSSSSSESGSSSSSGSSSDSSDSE
Bromodomain-containing protein 3 (Homo sapiens), Q15059 [UNDEFINED MUTATION], sequence (Q15059 whole entry, looked up, change not shown): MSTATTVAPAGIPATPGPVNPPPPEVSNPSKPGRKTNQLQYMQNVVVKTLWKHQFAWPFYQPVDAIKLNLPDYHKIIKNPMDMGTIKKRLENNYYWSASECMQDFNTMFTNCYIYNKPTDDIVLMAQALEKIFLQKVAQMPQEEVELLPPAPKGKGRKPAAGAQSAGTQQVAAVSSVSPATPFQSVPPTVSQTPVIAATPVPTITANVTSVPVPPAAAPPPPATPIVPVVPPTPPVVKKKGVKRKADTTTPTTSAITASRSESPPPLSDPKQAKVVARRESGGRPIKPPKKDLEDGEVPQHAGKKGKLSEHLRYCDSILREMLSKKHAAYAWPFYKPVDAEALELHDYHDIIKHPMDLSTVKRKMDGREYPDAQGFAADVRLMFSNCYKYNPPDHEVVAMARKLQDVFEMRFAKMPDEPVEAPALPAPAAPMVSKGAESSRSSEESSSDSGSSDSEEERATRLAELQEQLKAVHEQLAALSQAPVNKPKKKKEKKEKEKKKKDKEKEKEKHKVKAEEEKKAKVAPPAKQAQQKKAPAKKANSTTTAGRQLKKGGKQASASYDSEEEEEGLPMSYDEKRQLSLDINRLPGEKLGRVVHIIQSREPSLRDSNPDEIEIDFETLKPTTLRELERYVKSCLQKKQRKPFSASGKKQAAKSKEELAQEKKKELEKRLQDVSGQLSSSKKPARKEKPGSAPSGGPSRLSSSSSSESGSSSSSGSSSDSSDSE
Bromodomain-containing protein 2 (Homo sapiens), P25440 [UNDEFINED MUTATION], sequence (P25440 whole entry, looked up, change not shown): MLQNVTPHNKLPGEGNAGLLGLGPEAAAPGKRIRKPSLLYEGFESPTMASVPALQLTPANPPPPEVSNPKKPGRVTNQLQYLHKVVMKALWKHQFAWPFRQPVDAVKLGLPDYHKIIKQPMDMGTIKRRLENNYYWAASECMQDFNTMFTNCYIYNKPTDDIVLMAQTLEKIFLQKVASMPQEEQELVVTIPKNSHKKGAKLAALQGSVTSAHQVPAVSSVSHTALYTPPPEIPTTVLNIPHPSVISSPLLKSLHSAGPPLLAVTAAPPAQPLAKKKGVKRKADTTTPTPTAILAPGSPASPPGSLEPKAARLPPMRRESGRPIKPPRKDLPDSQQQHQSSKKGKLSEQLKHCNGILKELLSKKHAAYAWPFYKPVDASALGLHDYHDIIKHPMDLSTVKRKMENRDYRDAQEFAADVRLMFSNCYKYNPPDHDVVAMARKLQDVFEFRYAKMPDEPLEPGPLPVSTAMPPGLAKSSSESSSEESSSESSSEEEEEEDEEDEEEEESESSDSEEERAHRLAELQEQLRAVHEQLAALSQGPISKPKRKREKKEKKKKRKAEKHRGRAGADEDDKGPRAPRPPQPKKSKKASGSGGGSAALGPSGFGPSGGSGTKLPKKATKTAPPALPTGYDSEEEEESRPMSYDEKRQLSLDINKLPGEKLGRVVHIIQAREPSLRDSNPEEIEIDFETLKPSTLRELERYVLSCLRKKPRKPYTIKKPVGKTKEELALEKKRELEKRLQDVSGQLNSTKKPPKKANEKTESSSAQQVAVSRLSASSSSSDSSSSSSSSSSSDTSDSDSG
Bromodomain-containing protein 2 (Homo sapiens), sequence (P25440 whole entry, looked up): as the sequence (P25440 whole entry, looked up, change not shown) above
BRD4/BRD9 (Homo sapiens), sequence (Q9H8M2 whole entry, looked up, other chains not shown): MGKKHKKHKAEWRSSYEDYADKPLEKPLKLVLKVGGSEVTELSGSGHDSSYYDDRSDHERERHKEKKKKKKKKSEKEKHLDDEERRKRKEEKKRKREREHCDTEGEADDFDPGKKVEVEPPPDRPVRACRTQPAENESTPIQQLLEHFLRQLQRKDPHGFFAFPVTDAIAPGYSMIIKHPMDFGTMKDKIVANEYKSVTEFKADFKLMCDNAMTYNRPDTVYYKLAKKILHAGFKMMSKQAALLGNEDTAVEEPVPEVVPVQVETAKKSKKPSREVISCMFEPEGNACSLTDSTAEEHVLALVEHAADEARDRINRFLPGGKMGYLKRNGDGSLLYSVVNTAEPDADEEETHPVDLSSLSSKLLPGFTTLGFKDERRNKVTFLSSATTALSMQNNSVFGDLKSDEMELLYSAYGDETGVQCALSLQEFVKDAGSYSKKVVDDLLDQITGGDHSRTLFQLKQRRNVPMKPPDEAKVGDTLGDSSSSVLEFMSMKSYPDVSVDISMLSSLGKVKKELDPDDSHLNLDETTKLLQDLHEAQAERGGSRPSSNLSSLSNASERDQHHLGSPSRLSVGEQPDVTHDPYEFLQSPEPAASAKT
Bromodomain-containing protein 1 (Homo sapiens), O95696 [UNDEFINED MUTATION], sequence (O95696 whole entry, looked up, change not shown): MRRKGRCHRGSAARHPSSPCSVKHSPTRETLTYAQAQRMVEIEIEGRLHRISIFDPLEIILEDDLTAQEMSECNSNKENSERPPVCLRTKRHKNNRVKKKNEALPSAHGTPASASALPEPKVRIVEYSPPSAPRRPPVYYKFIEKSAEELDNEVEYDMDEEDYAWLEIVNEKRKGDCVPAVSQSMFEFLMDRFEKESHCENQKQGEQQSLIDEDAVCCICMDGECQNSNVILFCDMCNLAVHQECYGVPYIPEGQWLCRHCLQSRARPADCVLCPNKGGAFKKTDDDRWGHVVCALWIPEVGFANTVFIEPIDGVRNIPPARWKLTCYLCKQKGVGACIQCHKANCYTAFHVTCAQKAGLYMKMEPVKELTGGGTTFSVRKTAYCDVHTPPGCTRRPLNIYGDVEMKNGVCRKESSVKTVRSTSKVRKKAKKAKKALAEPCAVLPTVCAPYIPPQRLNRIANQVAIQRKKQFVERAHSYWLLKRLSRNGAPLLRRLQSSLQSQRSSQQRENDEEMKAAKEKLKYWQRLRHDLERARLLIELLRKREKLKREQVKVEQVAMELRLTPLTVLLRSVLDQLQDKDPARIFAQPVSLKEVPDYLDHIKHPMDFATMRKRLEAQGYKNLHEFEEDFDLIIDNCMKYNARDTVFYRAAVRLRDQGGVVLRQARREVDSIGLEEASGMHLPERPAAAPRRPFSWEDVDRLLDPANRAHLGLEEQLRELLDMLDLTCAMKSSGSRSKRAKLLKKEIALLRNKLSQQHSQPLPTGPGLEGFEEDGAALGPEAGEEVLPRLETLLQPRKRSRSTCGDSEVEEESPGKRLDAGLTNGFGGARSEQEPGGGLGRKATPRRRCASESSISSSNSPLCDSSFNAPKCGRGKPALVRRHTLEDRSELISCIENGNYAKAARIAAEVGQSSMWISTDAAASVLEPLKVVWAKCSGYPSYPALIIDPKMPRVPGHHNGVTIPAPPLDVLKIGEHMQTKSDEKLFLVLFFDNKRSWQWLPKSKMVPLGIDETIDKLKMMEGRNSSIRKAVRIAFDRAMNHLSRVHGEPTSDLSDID

Q: For Cc1sc2c(c1C)C(c1ccc(Cl)cc1)=N[C@@H](CC(=O)OC(C)(C)C)c1nnc(C)n1-2, which inhibition [1] is on record?
A: The inhibition was “Active”.

Q: And the inhibition [2]?
A: The inhibition was “Active”.

Q: What about the inhibition [3] of the same compound?
A: The inhibition was “Active”.

Q: What about the log2FC [4] of the same compound?
A: Its log2FC is 2.

Q: And the inhibition [5]?
A: Its inhibition is “Active”.

Q: And the inhibition [6]?
A: Its inhibition is “Active”.

Q: What about the inhibition [7] of the same compound?
A: The inhibition was “Active”.

Q: And the inhibition [8]?
A: The inhibition was “Active”.

Q: And the inhibition [9]?
A: Its inhibition is “Active”.

Q: What about the inhibition [10] of the same compound?
A: The inhibition was “Active”.

Q: What about the inhibition (BRD4/BRD9 (Homo sapiens)) of the same compound?
A: The inhibition was “inactive”.

Q: And the inhibition [11]?
A: Its inhibition is “Active”.

Q: What about the inhibition [12] of the same compound?
A: Its inhibition is “Active”.

Q: And the inhibition (U2OS [13])?
A: Its inhibition is “inactive”.

Q: And the inhibition [14]?
A: The inhibition was “Active”.

Q: What about the log2FC [15] of the same compound?
A: The log2FC was > 2.

Q: And the log2FC [16]?
A: The log2FC was > 2.

Q: And the inhibition [17]?
A: Its inhibition is “Active”.

Q: What about the inhibition [18] of the same compound?
A: The inhibition was “Active”.

Q: And the Activity (U2OS [19])?
A: Its Activity is “inactive”.

Q: And the inhibition [20]?
A: The inhibition was “Active”.

Q: And the inhibition [21]?
A: Its inhibition is “Active”.

Q: What about the inhibition [22] of the same compound?
A: The inhibition was “inactive”.

Q: And the inhibition [23]?
A: Its inhibition is “inactive”.

Q: And the inhibition [24]?
A: The inhibition was “inactive”.

Q: What about the inhibition [25] of the same compound?
A: The inhibition was “Active”.
